The campaign covered roughly 200,000 compounds. About 170 (0.085%) were called active.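 The calls were made as follows: active = inhibition above 40% at the single screening dose; inactive = the rest.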 For the sample, actives were picked, then their nearest neighbours and some compounds at random.
Target: DNA repair protein RAD51 homolog 1 (Homo sapiens) (UniProt Q06609)
Assay: human RAD51 strand exchange inhibitors, primary screen, biochemical, fluorescence (AID 1385);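 also: 0% = DMSO control wells and 100% = blanks with heterologous ssDNA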
Settings: hRad51 DNA strand exchange, fluorescence dequenching; at 10 µM; active compounds read high
Outline: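 System: human Rad51 nucleoprotein filaments preassembled on unlabelled ssDNA. Reagent: labelled 47-mer dsDNA for strand exchange. Schedule: 30-min compound preincubation and 15-min exchange, both room temperature. Measured by: FRET fluorescence dequenching, excitation 485 nm, emission 520 nm. Read-out: Fluorescence-based percent inhibition, control- and blank-normalised. Benchmarks: plate controls and plate blanks.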

DNA repair protein RAD51 homolog 1 (Homo sapiens), sequence (Q06609 whole entry, looked up): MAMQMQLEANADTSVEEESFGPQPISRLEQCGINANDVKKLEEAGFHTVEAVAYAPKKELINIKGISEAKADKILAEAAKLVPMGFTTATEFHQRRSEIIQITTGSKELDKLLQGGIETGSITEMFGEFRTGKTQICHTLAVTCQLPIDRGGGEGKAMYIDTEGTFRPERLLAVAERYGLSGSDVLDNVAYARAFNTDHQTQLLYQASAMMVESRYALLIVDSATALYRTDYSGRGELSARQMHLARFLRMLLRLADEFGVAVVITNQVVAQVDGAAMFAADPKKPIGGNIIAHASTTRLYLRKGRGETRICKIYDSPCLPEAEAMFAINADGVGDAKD

inhibition, active:
CCN(CC)CCOc1ccc2c(c1)C(=NNC(=O)c1ccccn1)c1cc(OCCN(CC)CC)ccc1-2 99%
CCC(CC)c1nnc(NS(=O)(=O)Cc2ccccc2)s1 84.4%
CC(C)CC(=O)N/C(N)=N/c1nc2ccccc2s1 82.8%
COc1ccc(CCn2ccc(O)c(Cc3ccc(Cl)cc3Cl)c2=O)cc1OC 43.6%

inhibition, inactive:
COC(=O)[C@H](Cc1ccccc1)NC(=O)Nc1ccc(OC)cc1 7.38%
CCCc1nc2c(c(=O)c3ccccc3n2C)c(=O)n1-c1cc(C)cc(C)c1 20%
Cc1cc(=O)oc2cc(OCC(=O)Nc3nnc(C4CC4)s3)ccc12 27.8%
CCCSc1ncccc1C(=O)O 14.8%
Fc1ccccc1/C=N/n1c(-c2cccnc2)n[nH]c1=S 5.39%
Cn1c(SCC(=O)N/N=C/c2ccc(O)c(O)c2)nc2ccccc21 -10.2%
CCN(CC)c1ccc(NC(=O)C2CCC(CNc3c(N4CCCC4)c(=O)c3=O)CC2)c(C)c1 (centres undefined) 15.6%
O=S(=O)(c1ccccc1)N1CN(Cc2ccc(F)cc2)c2nc3ccccc3nc21 7.4%
COC(=O)C1=C[C@@H](C(=O)OC)[C@@H]2C3=C(C(=O)[C@]2(C)NC(=O)c2ccccc2)[C@H](C)n2c(=O)n(C)c(=O)n2[C@@H]3C1 -1.64%
COc1ccc(CN2CC[C@H]3C=CC[C@@H](C(=O)N4CCOCC4)[C@H]3C2=O)cc1OC -2.64%
CC(=O)c1ccc(NC(=O)C2CC(=O)Nc3nc4ccccc4n32)cc1 (centres undefined) -1.17%
COCCn1c(SCC(=O)c2[nH]c(C)c(C(C)=O)c2C)nc2ccccc2c1=O -4.09%
O=C(CCl)Nc1cccc(CP(=O)(c2ccccc2)c2ccccc2)c1 3.48%
O=C(O)c1ccccc1C(=O)Nc1ccccc1[N+](=O)[O-] 10.6%
Cn1c(=O)c2c(-c3cccc(Br)c3)c(C#N)c(N)nc2n(C)c1=O 4.26%
O=C(Cc1cccc2ccccc12)NNC(=O)Nc1ccc(Cl)cc1 18.3%
CNC(=S)NNC(=O)c1oc2nc(-c3ccccc3)cc(-c3ccco3)c2c1N -38.4%
Clc1ccc(C[n+]2cc(-c3ccccc3)n3c2CCC3)cc1 18.9%
Cc1ncn2cc(-c3ccc(Cl)cc3Cl)[nH]c(=O)c12 -9.91%
Cn1cnc(S(=O)(=O)Nc2ccc3c(c2)OCCO3)c1 10.8%
O=C(O)COCC(=O)NCc1csc2ccc(Cl)cc12 15%
COc1cccc(C(=O)Nc2ccc(NC(=O)c3ccco3)cn2)c1 -3.19%
CC1(C)C2CC[C@]3(C)C(CC=C4[C@@H]5C[C@@](C)(CO)CC[C@]5(C(=O)O)CC[C@]43C)[C@@]2(C)CC[C@@H]1O (some centres undefined) 6.09%
O=S(=O)(Cc1noc(-c2ccc(OC(F)(F)F)cc2)n1)c1ccc(F)cc1 -2.58%
COc1ccc(NC(=O)C2=C(C)NC(=O)NC2c2ccccc2[N+](=O)[O-])cc1 (centres undefined) 0.69%
CC(C)CC(=O)NC(=S)NCc1ccccc1 1.47%
COc1ccccc1-c1c(C#N)c(N)nc2c1CCC2 -0.29%
NC(=O)c1nnsc1-c1ccc(-c2snnc2C(N)=O)cc1 -31.9%
CCOC(=O)c1c(N)sc2c1CCCC2=O 10.5%
COc1ccc(Cn2c(O)c(/C=C3/C=CC=N3)c(=O)[nH]c2=O)cc1 -6.92%
CCOc1ccc(C2NC(=S)NC3=C2CCc2ccccc23)cc1 (centres undefined) 5.83%
CCOC(=O)COc1nc(C)cc(C(F)(F)F)c1C#N -33.8%
CCCc1c(C(=O)Nc2ccc(F)cc2)cnn1-c1ccccc1 -9.46%
CC(C)c1cc(CN2CCOCC2)cc(C(C)C)c1O -12.3%
CC(C)(C)n1cnnc1Sc1ccc([N+](=O)[O-])cn1 25.8%
O=C(Nc1ccccc1)C1CC(=O)n2c(nc3ccccc32)N1 (centres undefined) 1.59%
CN(C)S(=O)(=O)c1ccc(Cl)c(NC(=O)COC(=O)CC(NC(N)=O)c2ccc(Cl)cc2)c1 (centres undefined) -44.1%
Cc1nc(-c2ccc(Cl)cc2)sc1C1(C)CC(c2ccc(Br)cc2)=NO1 (centres undefined) -6.72%
COC(=O)[C@H](CC(C)C)NC(=O)N1CCCCC1C (some centres undefined) -6.96%
O=C(NCCN1CCOCC1)c1ccc2c(c1)N(Cc1ccc(Cl)cc1)CCS2 22.5%
Cc1nc2nc(SCC(=O)c3ccccc3)[nH]c2cc1Br -17.9%
C/C=C/C(=O)Nc1ccc(N2CCN(c3ccc(C(F)(F)F)cn3)CC2)nc1 19.9%
C/C(CC(=O)NC(C)c1ccccc1)=N\NC(N)=S (centres undefined) 21.4%
CN(C)CCCN(Cc1cc2cc3c(cc2[nH]c1=O)OCCO3)C(=O)NC1CCCCC1 0.9%
CCCOc1ccc(Cl)cc1Nc1nc(NCCO)nc(N2CCCC2)n1 6.75%
COc1cc(OC)c(OC)cc1/C=N/Nc1ncnc2c1[nH]c1ccc(C)cc12 -8.84%
COc1ccc(CN(Cc2ccc(OC)cc2)C(=O)c2cccs2)cc1 2.36%
COc1ccc(OC)c(NC(=O)N[C@H](Cc2ccccc2)C(=O)NN)c1 19%
CSc1sc(C(=O)NNC(=O)c2ccc(Cl)cc2)c2c1C=CCC2 -9.57%
COc1ccccc1/C=C/C=N/NC(=O)CN1CCN(Cc2ccccc2)CC1 -30.5%
Cc1cc(C)cc(NC(=O)NC2CCN(CC(=O)Nc3cccc(Cl)c3C)CC2)c1 -8.77%
Nc1c(Cl)cc(S(N)(=O)=O)cc1S(N)(=O)=O 3.22%
CSC1=NCCN1C(=O)c1ccc(S(=O)(=O)N2CCOCC2)cc1 -4.11%
Nc1ccccc1C(=O)NC1CCCCNC1=O (centres undefined) 11.6%
O=[N+]([O-])C(=c1ccc2c(c1)N1C3=C(CCCC3)CC3CCCCC31N=2)[N+](=O)[O-] (centres undefined) -20.4%
COc1ccc(CCNC2=C(Cl)C(=O)N(Cc3ccccc3)C2=O)cc1OC 8.51%
Cn1c(=O)c(=O)n(C)c2cc(S(=O)(=O)NCCN3CCN(c4ccccc4F)CC3)ccc21 0.68%
Fc1ccc(Nc2nnns2)cc1 -7.15%
Cc1c(CCC(=O)O)c(=O)oc2cc3occ(-c4ccccc4)c3cc12 3.32%
Cc1cc(N)n(-c2ccc(S(=O)(=O)N3CCCC3)cc2[N+](=O)[O-])n1 4.97%
Cc1nc2cc(NC(=O)Nc3cccc(F)c3)ccc2n1C 2.24%
O=C1/C(=C/c2coc3ccc(O)cc3c2=O)SC(=S)N1c1ccccc1 -16.3%
CC(C)(C)c1cc(C(=O)NN)n(Cc2ccc(Cl)cc2Cl)n1 9.98%
COc1ccc(NC(=O)CSc2ncnc3[nH]ncc23)cc1 -5.26%
Nc1scc[n+]1Cc1cccc2cccnc12 9.86%
Cc1ccc(-c2csc(-c3cc(C)on3)n2)cc1 9.91%
CC(NCc1ccccc1OC1CCCC1)c1ccccc1 (centres undefined) 15.6%
Nc1c(N(CCO)C(=O)C2CCCCC2)c(=O)[nH]c(=O)n1Cc1ccccc1 -7.08%
O=[N+]([O-])c1ccc(N/N=C/c2ccccc2)cc1 -5.09%
Cc1nc(-c2ccccc2)sc1-c1nnc(C2CC2)o1 13.8%
CCOc1cc(NC(=O)c2ccccn2)c(OCC)cc1NC(=O)c1ccc(OC)cc1 0.44%
NC(=O)c1ccc(-c2csnn2)cc1 9.52%
Cc1ccsc1/C=N/NC(=O)Cc1cc(=O)[nH][nH]1 16.7%
CCn1c(SCC(=O)N/N=C/c2ccccc2OCC(=O)O)nnc1-c1ccc(C(C)(C)C)cc1 8.66%
CC(=O)N/C(=C\c1ccc(F)cc1)C(=O)NC(Cc1ccccc1)C(=O)O (centres undefined) 5.67%
COc1ccc(/C=N/n2nnnc2N)cc1OC -13.6%
COc1ccccc1-n1c(SCC(=O)O)nc2sc3c(c2c1=O)CCC3 4.79%
NS(=O)(=O)c1ccc(NC(=O)COC(=O)c2cc3ccccc3oc2=O)cc1 3.3%
O=C(NNC(=O)c1csc(-c2cccnc2)n1)Nc1ccc(Cl)cc1 -5.17%
CNC(=O)c1csc(Cc2c(Cl)sc3ccc(Cl)cc23)n1 5.52%
Cc1ccc(NC(=O)C/C(N)=N/O)cc1Cl -4.43%
CCNC(=S)N1CCN(CCN=CC2=C(O)CC(C)(C)CC2=O)CC1 16.2%
O=[N+]([O-])c1cc([N+](=O)[O-])c2cccnc2c1O 5.92%
NC(=O)c1ccc(NC(=O)COC(=O)c2ccc([N+](=O)[O-])cc2)cc1 -14.5%
CC1Cc2ccccc2N1CC(=O)Nc1ccc(S(N)(=O)=O)cc1 (centres undefined) -6.22%
COC(=O)c1cc(C(=O)OCC(=O)Nc2cc(C)on2)cc([N+](=O)[O-])c1 -19.8%
CC(O)c1nc2c(c(=O)n(C)c(=O)n2C)n1C (centres undefined) -23.8%
CCC(CC)c1nnc(NC(=O)c2nn(C)c(=O)c3ccccc23)s1 6.66%
C/C(Cc1ccccc1)=N\NC(=O)CNC(=O)c1ccccc1Cl 11.3%
COc1ccc2nc(NC(=O)NC3CCCCC3)sc2c1 -16.2%

Reference: PubChem BioAssay AID1385 (PCMD, 2008)
